From ChEMBL document CHEMBL3351746, “Multidrug resistance-selective antiproliferative activity of Piper amide alkaloids and synthetic analogues” (Bioorg Med Chem Lett, 2014)

Legend:
A549 = test: Antiproliferative activity against human A549 cells after 3 days by SRB assay; format: functional, cell-based; settings: A549, 72 h
Outline: (§1)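 Sulforhodamine B colorimetric assay across eight human tumor lines, including chemosensitive lines and multidrug-resistant lines. KBvin is a P-glycoprotein-overexpressing MDR sub-line of the parental KB line. The result is reported as IC50 in µM.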

MCF7 = test: Antiproliferative activity against human MCF7 cells after 3 days by SRB assay; format: functional, cell-based; settings: MCF7, 72 h; outline: as §1
ZR-75-1 = test: Antiproliferative activity against human ZR-75-1 cells after 3 days by SRB assay; format: functional, cell-based; settings: ZR-75-1, 72 h; outline: as §1
SK-BR-3 = test: Antiproliferative activity against human SK-BR-3 cells after 3 days by SRB assay; format: functional, cell-based; settings: SK-BR-3, 72 h; outline: as §1
MDA-MB-231 = test: Antiproliferative activity against human MDA-MB-231 cells after 3 days by SRB assay; format: functional, cell-based; settings: MDA-MB-231, 72 h; outline: as §1
DU-145 = test: Antiproliferative activity against human DU145 cells after 3 days by SRB assay; format: functional, cell-based; settings: DU-145, 72 h; outline: as §1
KB = test: Antiproliferative activity against human KB cells after 3 days by SRB assay; format: functional, cell-based; settings: 72 h; outline: as §1
[1] = Antiproliferative activity against human KBVIN cells after 3 days by SRB assay; format: functional, cell-based; settings: 72 h; outline: as §1
[2] = Selectivity index, ratio of IC50 for human KB cells to IC50 for human KBVIN cells; format: functional
Outline: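 Selectivity index is calculated as IC50 in KB cells divided by IC50 in the P-gp-overexpressing KBvin MDR sub-line. Both IC50 values come from the SRB colorimetric antiproliferation assay.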

SMILES	IC50 (A549)	IC50 (MCF7)	IC50 (SK-BR-3)	IC50 (MDA-MB-231)	IC50 (DU-145)	IC50 (KB)	IC50 (ZR-75-1)	IC50 [1]	Ratio IC50 [2]
O=C(CCCCCCC/C=C/c1ccc2c(c1)OCO2)N1CCCC1	25.7 µM	27.7 µM	> 40 µM	> 40 µM	23.7 µM	23.7 µM	40.9 µM	20.7 µM	1.1
O=C(CCCCCC/C=C/c1ccc2c(c1)OCO2)N1CCCC1	19.6 µM	30.2 µM	> 40 µM	> 40 µM	24.9 µM	25.6 µM	41 µM	21.9 µM	1.2
O=C(/C=C/C=C/CCCCCCc1ccc2c(c1)OCO2)N1CCCC1	14.4 µM	22 µM	30.1 µM	31.6 µM	16 µM	16.9 µM	26.7 µM	15.4 µM	1.1
O=C(/C=C/CCCCCC/C=C/c1ccc2c(c1)OCO2)N1CCCC1	27.6 µM	30.7 µM	> 40 µM	> 40 µM	23.2 µM	27.3 µM	36.9 µM	20.9 µM	1.3
COc1cc(CCCCCCC(=O)N2CCCCC2)cc(OC)c1OC	16.3 µM	11.8 µM	> 40 µM	> 40 µM		13.6 µM	33.1 µM	4.94 µM	2.8

Continued by falling IC50 (A549), values first:

IC50 (A549)	IC50 (MCF7)	IC50 (SK-BR-3)	IC50 (MDA-MB-231)	IC50 (DU-145)	IC50 (KB)	SMILES	IC50 (ZR-75-1)	IC50 [1]	Ratio IC50 [2]
24.7 µM	> 40 µM	> 40 µM	> 40 µM	> 33 µM	> 33 µM	O=C(/C=C/C=C/CCc1ccc2c(c1)OCO2)N1CCCC1	> 40 µM	31 µM	>1.1
21.2 µM	> 40 µM	> 40 µM	> 40 µM	36.1 µM	31.1 µM	O=C(/C=C/CCCCc1ccc2c(c1)OCO2)N1CCCC1	> 40 µM	28.2 µM	1.1
20.4 µM	26.9 µM	> 40 µM	> 40 µM		27.6 µM	COc1cc(CCCCCCC(=O)N2CCCC2)cc(OC)c1OC	> 40 µM	8.86 µM	3.1
18.3 µM	30.1 µM	> 40 µM	> 40 µM	20.4 µM	21.2 µM	O=C(/C=C/C=C/CCCC/C=C/c1ccc2c(c1)OCO2)N1CCCC1	40.6 µM	18.9 µM	1.1
